This note sets out measurements from ChEMBL document CHEMBL3259625 (ACS Med Chem Lett, 2014).

Data set [1] is described as follows: (§1) Half life in rat liver microsomes at 1 uM by LC-MS/MS analysis in presence of NADPH. The class given is ADME. The note with it: liver microsomes. Summed up: (§2)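 Microsomal stability was measured in human, rat and mouse liver microsomes, with sunitinib run in parallel as the reference compound.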
(In general: Liver microsomes are vesicles of endoplasmic reticulum, rich in cytochrome P450 enzymes.)

Data set [2] deals with Liver microsome. As to the kind of experiment: (§3) Half life in human liver microsomes at 1 uM by LC-MS/MS analysis in presence of NADPH. The note with it: microsomes, 1 µM. The class given is ADME. Summed up: as §2
Another data set concerns Liver. As to the kind of experiment: (§4) Half life in mouse liver microsomes at 1 uM by LC-MS/MS analysis in presence of NADPH. The class given is ADME. The note with it: microsomes, 1 µM. An outline of the steps:
as §2

Data set [3] concerns Liver microsome. Described as §1. The note with it: microsomes, 1 µM. The data set is classed as ADME. An outline of the steps:
as §2

A further data set has as its system Trypanosoma cruzi. As to the kind of experiment: Antitrypanosomal activity against trypomastigotes of Trypanosoma cruzi CA-I/72 infected in mouse C2C12 cells after 72 hrs. The data set is classed as functional, organism-based. The note with it: CA-I/72, C2C12, 72 h. An outline of the steps:
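EC50 derived from dose–response curves against T. cruzi in infected mouse C2C12 myoblasts.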

The target in a further data set is T1, Cytochrome P450 1A2 (Homo sapiens, UniProt P05177).
T1 sequence (P05177 whole entry): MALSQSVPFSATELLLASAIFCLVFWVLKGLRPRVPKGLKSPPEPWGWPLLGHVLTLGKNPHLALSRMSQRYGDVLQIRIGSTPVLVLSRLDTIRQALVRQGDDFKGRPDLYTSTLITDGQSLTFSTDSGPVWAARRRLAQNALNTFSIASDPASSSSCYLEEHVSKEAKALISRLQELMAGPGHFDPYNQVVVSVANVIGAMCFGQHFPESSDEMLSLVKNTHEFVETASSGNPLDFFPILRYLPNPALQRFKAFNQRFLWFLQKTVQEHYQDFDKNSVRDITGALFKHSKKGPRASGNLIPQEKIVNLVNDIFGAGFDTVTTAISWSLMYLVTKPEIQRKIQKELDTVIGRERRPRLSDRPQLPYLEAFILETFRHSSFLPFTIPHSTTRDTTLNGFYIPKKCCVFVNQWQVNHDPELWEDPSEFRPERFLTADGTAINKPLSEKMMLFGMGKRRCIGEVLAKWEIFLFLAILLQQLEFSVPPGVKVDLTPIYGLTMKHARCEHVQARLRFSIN
As to the kind of experiment: (§5) Inhibition of CYP1A2 in human liver microsomes assessed as phenacetin […] to acetaminophen at 1 uM after 10 mins in presence of NADPH. The data set is classed as ADME. The note with it: microsomes, 10 min, 1 µM.

The next data set concerns the target Cytochrome P450 2D6 (Homo sapiens, UniProt P10635). As to the kind of experiment: (§6) Inhibition of CYP2D6 in human liver microsomes assessed as bufuralol hydroxylation to 4'-hydroxybufuralol at 1 uM after 10 mins in presence of NADPH. The data set is classed as ADME. The note with it: microsomes, 10 min, 1 µM.
In another data set the target is Cytochrome P450 2C9 (Homo sapiens, UniProt P11712). Description: (§7) Inhibition of CYP2C9 in human liver microsomes assessed as tolbutamide hydroxylation to hydroxytolbutamide at 1 uM after 10 mins in presence of NADPH. The data set is classed as ADME. The note with it: microsomes, 10 min, 1 µM.
Sequence of Cytochrome P450 2C9 (P11712 whole entry): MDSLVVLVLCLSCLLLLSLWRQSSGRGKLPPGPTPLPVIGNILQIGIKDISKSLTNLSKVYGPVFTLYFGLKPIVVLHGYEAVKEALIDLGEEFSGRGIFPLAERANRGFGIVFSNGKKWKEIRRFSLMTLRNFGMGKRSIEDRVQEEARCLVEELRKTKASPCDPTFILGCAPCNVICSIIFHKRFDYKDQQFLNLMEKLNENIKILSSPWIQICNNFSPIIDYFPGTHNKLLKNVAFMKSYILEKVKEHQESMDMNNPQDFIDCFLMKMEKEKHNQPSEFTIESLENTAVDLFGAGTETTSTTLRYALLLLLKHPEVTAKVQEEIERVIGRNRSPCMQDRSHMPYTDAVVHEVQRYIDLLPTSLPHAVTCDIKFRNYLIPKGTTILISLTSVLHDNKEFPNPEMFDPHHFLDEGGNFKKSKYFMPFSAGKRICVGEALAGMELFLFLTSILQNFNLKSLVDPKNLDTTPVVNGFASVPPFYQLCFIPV
A further data set has as its target Cytochrome P450 3A4 (Homo sapiens, UniProt P08684). Description: (§8) Inhibition of CYP3A4 in human liver microsomes assessed as midazolam hydroxylation to 1'-hydroxymidazolam at 1 uM after 10 mins in presence of NADPH. The data set is classed as ADME. The note with it: microsomes, 10 min, 1 µM.
For the next data set, the target named is T2, CYP1A2 (Homo sapiens, UniProt P05177).
T2 sequence (P05177 whole entry): T1 sequence (P05177 whole entry)
The data set is described as §5. The class given is ADME. The note with it: liver microsomes, probe phenacetin.

The nature of data set [4]: as §3. The note with it: liver microsomes. The data set is classed as ADME. Summed up:
as §2

Another data set deals with CYP2D6 (Homo sapiens, UniProt P10635). The description is as §6. The data set is classed as ADME. The note with it: liver microsomes, probe bufuralol.
Sequence of CYP2D6 (P10635 whole entry): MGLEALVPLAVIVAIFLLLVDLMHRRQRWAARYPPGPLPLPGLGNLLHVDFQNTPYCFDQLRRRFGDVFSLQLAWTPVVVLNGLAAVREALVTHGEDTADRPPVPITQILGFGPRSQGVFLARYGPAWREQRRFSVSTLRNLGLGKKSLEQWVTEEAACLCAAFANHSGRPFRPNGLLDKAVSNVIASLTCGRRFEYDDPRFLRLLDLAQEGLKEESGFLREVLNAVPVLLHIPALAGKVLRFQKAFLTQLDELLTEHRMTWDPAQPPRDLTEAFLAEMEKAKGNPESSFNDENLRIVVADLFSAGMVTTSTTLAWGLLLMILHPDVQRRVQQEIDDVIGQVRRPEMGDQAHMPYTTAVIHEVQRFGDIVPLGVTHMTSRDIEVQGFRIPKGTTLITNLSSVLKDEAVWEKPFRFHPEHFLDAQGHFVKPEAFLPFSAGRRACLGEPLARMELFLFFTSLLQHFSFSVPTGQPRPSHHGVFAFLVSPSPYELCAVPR
The target of another data set is CYP2C9 (Homo sapiens, UniProt P11712). Described as §7. The data set is classed as ADME. The note with it: liver microsomes, probe tolbutamide.
Sequence of CYP2C9 (P11712 whole entry): as the sequence (P11712 whole entry) above
The target in the next data set is CYP3A4 (Homo sapiens, UniProt P08684). The data set is described as §8. The note with it: liver microsomes, probe midazolam. The data set is classed as ADME.
Sequence of CYP3A4 (P08684 whole entry): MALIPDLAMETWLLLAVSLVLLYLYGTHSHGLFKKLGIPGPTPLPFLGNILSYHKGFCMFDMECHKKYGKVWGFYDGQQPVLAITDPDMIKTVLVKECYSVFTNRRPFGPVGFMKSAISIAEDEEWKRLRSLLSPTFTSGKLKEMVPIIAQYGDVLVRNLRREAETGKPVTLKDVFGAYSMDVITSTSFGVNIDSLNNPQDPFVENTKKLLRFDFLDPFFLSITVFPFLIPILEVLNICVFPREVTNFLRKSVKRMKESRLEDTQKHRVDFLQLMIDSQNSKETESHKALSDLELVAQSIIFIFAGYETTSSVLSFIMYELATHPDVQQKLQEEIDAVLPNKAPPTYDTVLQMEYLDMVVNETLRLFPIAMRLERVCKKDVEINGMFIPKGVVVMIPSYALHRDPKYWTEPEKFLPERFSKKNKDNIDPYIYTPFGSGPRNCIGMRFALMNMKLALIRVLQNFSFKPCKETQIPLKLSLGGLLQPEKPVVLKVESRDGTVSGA
The nature of data set [5]: as §4. The note with it: liver microsomes. The class given is ADME. An outline of the steps:
as §2

Sequence of Cytochrome P450 2D6 (P10635 whole entry): as the sequence (P10635 whole entry) above
Sequence of Cytochrome P450 3A4 (P08684 whole entry): as the sequence (P08684 whole entry) above

A word on the half-life: it is the time in which the quantity being followed falls by half. `O=C(N[C@H](Cc1c[nH]c2ccccc12)C(=O)Nc1ccncc1)c1ccc(-c2cccc(F)c2)cc1F`: the half-life at 1 µM in [1] came out at 20 min. Further, the values for the t1/2 with Liver microsome [2] and in the data set with Liver were 18 min and 27 min, respectively.
Usually EC50 stands for the midpoint of the concentration-response curve. A lower EC50 goes with an effect from little substance. In the case of `O=C(N[C@H](Cc1c[nH]c2ccccc12)C(=O)Nc1ccncc1)c1ccc(-c2cc(F)ccc2F)cc1F`, the t1/2 in the data set with Liver microsome [3] and in the data set on Liver microsome [2] was 17 min each time. For the same molecule, the EC50 in the data set with Trypanosoma cruzi came out at 1.3 nM. For the same molecule, the “inhibition (INH)” value is given as 3% on Cytochrome P450 1A2, 47% on Cytochrome P450 2D6, 92% on Cytochrome P450 2C9 and 74% at Cytochrome P450 3A4.
As to `O=C(N[C@H](Cc1c[nH]c2ccccc12)C(=O)Nc1ccncc1)c1ccc(-c2ccc(F)c(F)c2)cc1F`, the figures for the t1/2 in the data set on Liver microsome [2] and with Liver were 18 min and 39 min, respectively.
What is called inhibition is the relative decrease from the control value, in per cent. `O=C(N[C@H](Cc1c[nH]c2ccccc12)C(=O)Nc1ccncc1)c1ccc(-c2ccc(C(F)(F)F)c(F)c2)cc1F`: the results for the half-life at 1 µM in data set [1], in data set [4] and in data set [5] were 39 min, 45 min and 69 min, respectively. The molecule further had an EC50 with Trypanosoma cruzi of 2.9 nM. Moreover, the inhibition at 10 min, 1 µM on CYP1A2 was -4%; at CYP2D6 it was 27%; at CYP2C9 it was 92%; on CYP3A4, 24%.
With `O=C(N[C@H](Cc1c[nH]c2ccccc12)C(=O)Nc1ccncc1)c1ccc(N2CCN(c3cccc(C(F)(F)F)c3)CC2)cc1F`, the half-life at 1 µM was determined as 24 min in data set [1], 8 min in [4] and 11 min in data set [5]. This molecule also came in with a concentration for a half-maximal effect (EC50) in the data set with Trypanosoma cruzi of 0.47 nM. Further, the inhibition at 10 min, 1 µM at CYP1A2 was 10%; on CYP2D6, 74%; at CYP2C9 it was 96%; on CYP3A4 it was 86%.
As to `O=C(N[C@H](Cc1c[nH]c2ccccc12)C(=O)Nc1ccncc1)c1ccc(-c2ccc(OCc3ccc(F)cc3F)c(F)c2)cc1F`, the half-life at 1 µM is 30 min in data set [1], 25 min in data set [4] and 34 min in [5]. For the same molecule, it took 0.6 nM to reach a half-maximal effect in the data set with Trypanosoma cruzi (EC50). In addition, the inhibition at 10 min, 1 µM on CYP1A2 was -9%; at CYP2D6 it was 21%; at CYP2C9, 84%; on CYP3A4 it was 38%.
In the case of `O=C(N[C@H](Cc1c[nH]c2ccccc12)C(=O)Nc1ccncc1)c1ccc(-c2ccc(OCc3ccc(F)cc3)c(C(F)(F)F)c2)cc1F`, the half-life at 1 µM in data set [1] amounted to 53 min; in [4], 29 min; in [5], 51 min. Further, the EC50 in the data set on Trypanosoma cruzi was 9.2 nM. The inhibition at 10 min, 1 µM at CYP1A2 was -26%; at CYP2D6 it was -17%; on CYP2C9, 41%; at CYP3A4, 15%.
